This is a sample that favours compounds with a hit; in the whole collection about 2.5% have one here.
ERAP1 inh: ERAP1 (human) enzyme inhibition | Q9NZ08 | recombinant ERAP1, Leu-AMC fluorescence, 60 min | inhibition, % at 10.7 µM | actives 0.15% (n = 340,000) | AID 652197;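 active = mean replicate inhibition of at least 30%, or all replicates individually reaching that 30% level; inactive = mean below 30% and not every replicate reaching it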;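 also: 0% = neutral control wells and 100% = L-leucinethiol positive control wells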
PglD DTNB: blocks C. jejuni PglD acetyltransferase activity | actives 0.098% (n = 360,000) | inhibition, % at 12.5 µM | purified PglD enzyme, DTNB colorimetric CoA detection; in the data active = inhibition above about 16%, passing the limit was not always enough
E-sel inducer: induces E-selectin expression in human endothelial cells; actives 0.37% (n = 260,000); P16581; activation, % at 7.58 µM; HUVEC E-selectin immunofluorescence imaging; normalized: neutral wells 0, TNF-alpha wells 100;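 active = mean E-selectin-positive cell signal at least 10% of the positive control, reached in at least 60% of replicates, without over 20% cell loss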
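assay system = HUVEC, human umbilical vein endothelial cells | input = 3,000 HUVEC seeded per well | medium = EGM-2 growth medium on 0.1% gelatin-coated wells | dosing = one compound dose added by pin transfer | signal = immunofluorescence imaging | read-out basis = % PE-positive cells | control set = TNF-alpha, DMSO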
DENV2 CPE rescue: protects cells from dengue virus 2 cytopathic effect; DENV2-infected cells, cytopathic effect rescue, plate reader; actives 1.7% (n = 350,000); CPE inhibition, % at 9.99 µM; in the data active = CPE inhibition above about 20%, passing the limit was not always enough; tested in BHK-21 cells;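 also: 0% = median of neutral control wells and 100% = median of positive control wells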
SIRT5 block: inhibitors of human sirtuin-5 desuccinylase. Q9NXA8. Purified SirT5, succinyl-peptide AMC, trypsin-coupled fluorescence. inhibition, % at 15 µM. actives 1.1% (n = 330,000); in the data active = inhibition above about 15%
* = called active by the depositor; . = no result shown.

SMILES | ERAP1 inh | PglD DTNB | E-sel inducer | DENV2 CPE rescue | SIRT5 block
CCC(Sc1nc(C)cc(C)n1)C(=O)Nc1ccc(S(N)(=O)=O)cc1 (stereo unspecified) | 1 | . | 0 | 14 | 3
C[C@H]1CCCCO[C@@H](CN(C)C)[C@@H](C)CN([C@@H](C)CO)C(=O)c2cc(NC(=O)c3ccncc3)ccc2O1 | 2 | -3 | 0 | 12 | 0
CO[C@H]1CN(C)C(=O)c2cc(NS(C)(=O)=O)ccc2OC[C@@H](C)N(C(=O)c2ccc3c(c2)OCO3)C[C@H]1C | 1 | 1 | 0 | 27* | .
CC(C)c1nnc(NC(=O)CCS(=O)(=O)c2ccccc2)s1 | -2 | -1 | 0 | -2 | -8
O=c1c2c3c(sc2nc(NCCOCCO)n1Cc1ccco1)CCCCC3 | 0 | . | . | -1 | -3
COc1ccc2c3c([nH]c2c1)[C@@H](CO)N(Cc1nccs1)CC31CN(C(=O)C2CCCC2)C1 | 0 | . | 0 | 29* | 4
C[C@@H]1CN([C@@H](C)CO)S(=O)(=O)c2ccc(C#CC3CCCC3)cc2O[C@@H]1CN(C)C | -6 | 1 | 0 | 18 | 7
O=S(=O)(c1ccc(-c2ccon2)s1)N1CCN(CCN2CCOCC2)CC1 | 0 | -4 | . | 3 | 0
COc1ccc(NC(=O)Nc2cccc3c2O[C@H](CN(C)C(=O)Nc2ccc(OC)cc2)[C@@H](C)CN([C@@H](C)CO)C3=O)cc1 | -5 | 0 | 0 | 144* | 1
Cc1ccc2nc(N(CCCN(C)C)C(=O)c3ccc4ncsc4c3)sc2c1 | 64* | 1 | . | -3 | -3
CC(=O)C1=C(C)Nc2ncnn2C1c1ccc(O)cc1 (stereo unspecified) | -1 | -1 | 44* | 12 | -6
C[C@H]1CN([C@@H](C)CO)C(=O)c2cc(C#Cc3ccncc3)cnc2O[C@@H]1CN(C)S(=O)(=O)c1ccccc1F | -3 | -1 | . | -8 | -3
CNC(=O)CSc1nnc(NC(=O)C2CC(=O)N(c3ccccc3OC)C2)s1 (stereo unspecified) | 0 | -2 | -2 | 33* | -2
COc1ccc(NC(=O)N(C)C[C@@H]2Oc3ccc(NS(=O)(=O)c4c(C)noc4C)cc3C(=O)N([C@@H](C)CO)C[C@H]2C)cc1 | 1 | -1 | 7 | 7 | 0
COc1cc(OC)cc(C(=O)N/N=C2/SCC(=O)N2Cc2ccco2)c1 | 0 | -5 | -1 | -1 | 4
CO/N=C/C(c1ccc(Cl)nc1)S(=O)(=O)c1ccccc1 (stereo unspecified) | -4 | . | . | -8 | 21*
Cc1noc(C)c1NC(=O)N(C)C[C@@H]1OCCCC[C@@H](C)Oc2ccc(NC(=O)Nc3ccc(C(F)(F)F)cc3)cc2C(=O)N([C@H](C)CO)C[C@@H]1C | -3 | 4 | 0 | 1 | 3
C[C@@H]1CN([C@H](C)CO)C(=O)c2cc(NS(=O)(=O)c3ccccc3)ccc2O[C@H]1CN(C)C(=O)NC1CCCCC1 | -4 | 0 | 40* | -5 | 3
O=C(O)CC(c1ccccc1)N1C(=O)c2ccccc2C1=O (stereo unspecified) | -4 | . | . | 40* | -6
CO[C@@H](CN(C)Cc1cc(F)ccc1F)[C@@H](C)CN([C@@H](C)CO)S(=O)(=O)c1ccc(F)cc1 | -4 | -1 | 0 | 0 | -5
COc1ccccc1S(=O)(=O)N(C)C[C@H]1Oc2cc(C#CCC(C)C)ccc2S(=O)(=O)N([C@@H](C)CO)C[C@H]1C | -5 | -2 | . | -4 | -1
COC(=O)c1ccc(/C=C2/SC(=S)N(CCC(=O)NCCCN3CCOCC3)C2=O)cc1 | 0 | -2 | . | 9 | 23*
CO[C@H]1CN(C)C(=O)c2cc(NC(=O)CC(F)(F)F)ccc2OC[C@H](C)N(C(=O)C2CCOCC2)C[C@@H]1C | -2 | . | 0 | 27* | -5
CC(C)NC(=O)N1[C@H](CO)[C@@H](c2ccccc2)C12CN(C(=O)Cc1cccnc1)C2 | 2 | . | 0 | 31* | 1
C[C@@H]1CN([C@H](C)CO)C(=O)c2cc(NS(=O)(=O)c3ccc(F)cc3)ccc2O[C@@H](C)CCCCO[C@@H]1CN(C)Cc1ccncc1 | -1 | 1 | 0 | 34* | 3
SMILES | ERAP1 inh | PglD DTNB | E-sel inducer | DENV2 CPE rescue | SIRT5 block
C[C@@H]1CN([C@@H](C)CO)S(=O)(=O)c2ccc(C#CC3(O)CCCC3)cc2O[C@@H]1CN(C)C | 1 | 3 | 0 | -6 | -5
NC(=O)[C@@H]1CCCN1C(=O)[C@H](CCc1ccccc1)NC(=O)[C@H]1O[C@@H](n2cnc3c(N)ncnc32)[C@H](O)[C@@H]1O | 0 | . | 0 | 40* | 1
CC1=C/C(=C(\c2cc(C)c(O)c(Br)c2)c2ccccc2S(=O)(=O)O)C=C(Br)C1=O | 21 | -4 | 0 | -7 | 16*
O=C(C1CCCCC1)N1CC2(C1)[C@@H](c1ccccc1)[C@H](CO)N2Cc1ccccc1F | -7 | . | 0 | -9 | -2
O=C(NC1CC1)c1cccc(NC(=O)c2cc(S(=O)(=O)N3CCOCC3)ccc2Cl)c1 | 1 | -3 | . | 94* | -3
Cc1cc(C)c(OCCCNCc2ccccc2)c(Br)c1 | 3 | 4 | . | -2 | 1

Assay outcomes (PubChem BioAssay)
